In paper PMC3000613 (Biochemistry, 2010):

How the values were obtained:
[1] = tested on: MBP-sAnk1_29–155 / GST-Obsc6231–6260; assay type: binding, rat; details: for molar excess of peptide over sAnk1 needed to inhibit binding by 50%: binding of GST-Obsc6231–6260 construct to sAnk1, 1 µM MBP-sAnk1, SPR
Summary of the method: (§1)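 Each GST-obscurin fusion was expressed in BL21* pLysS cells (1 mM IPTG, 4 h), affinity-purified, and captured by anti-GST on a CM5 SPR chip. 1 µM MBP-sAnk1 was pre-mixed with synthetic 6316–6345 or 6231–6260 oligopeptide at varying relative molar amounts, then flowed over the chip. Inhibition constant = reciprocal of the peptide:sAnk1 concentration ratio blocking maximal binding by 50%.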

MBP-sAnk1_29–155 [2] = experiment: SPR direct binding of GST-obscurin constructs to MBP-sAnk1; set-up: species or system rat; details: GST fusion constructs vs MBP-sAnk1_29–155
Summary of the method: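 GST-obscurin constructs, expressed in BL21* pLysS cells (1 mM IPTG, 4 h) and affinity-purified, were captured by anti-GST on a CM5 chip. MBP-sAnk1 was applied over a wide concentration range. Signal from a GST-only chip and a buffer blank was subtracted. Kinetic rate constants and KD came from 1:1 binding model fits.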

[3] = tested on: MBP-sAnk1_29–155 / GST-Obsc6316–6345; set-up: species or system rat; details: binding to GST-Obsc6316–6345
Summary of the method: as §1

MBP-sAnk1_29–155 [4] = experiment: SPR competition, oligopeptide inhibition of MBP-sAnk1 binding; set-up: species or system rat; details: binding of MBP-sAnk1_29–155 to either GST-Obsc6316–6345 or GST-Obsc6231–6260

| molar excess of peptide over sAnk1 needed to inhibit binding by 50% [1] | Ratio of inhibition constants, 6316–6345 to 6231–6260 oligopeptide ([1]; binding to GST-Obsc6231–6260) | Ratio of inhibition constants, 6316–6345 to 6231–6260 oligopeptide [3] | relative inhibition of binding vs 6231–6260 oligopeptide (MBP-sAnk1_29–155 [4]) | Substance | binding to sAnk1 by SPR (in words) (MBP-sAnk1_29–155 [2]) |
| --- | --- | --- | --- | --- | --- |
| ~ 6 fold molar excess | – | – | – | Obsc6231–6260 oligopeptide: synthetic oligopeptide containing obscurin residues 6231–6260 | – |
| ~ 2 fold molar excess | 3.29 | 3.00 | ~ 3 fold | Obsc6316–6345 oligopeptide: synthetic oligopeptide containing obscurin residues 6316–6345 (GAAWPGAGTGELLWDVHSHVVRETTQRTYT; UniProt Q5VST9 6316-6345, looked up, fragment) | no significant difference in binding between Obsc6316–6436 and Obsc6316–6345 |
